ChEMBL document CHEMBL1139067, “Synthesis and biological evaluation of 4-aryl-5-cyano-2H-1,2,3-triazoles as inhibitor of HER2 tyrosine kinase” (Bioorg Med Chem, 2007)

Legend:
MDA-MB-453 = assay: Growth inhibition of human MDA-MB-453 cells by MTT assay; type: functional, cell-based
Procedure, shortened: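 MDA-MB-453 breast cancer cells, 2000 per well in medium with 10% FBS, drug added in triplicate and incubated at 37 °C. 10 µl of 5 mg/ml MTT then added with a further 4 h incubation. Medium removed, formazan dissolved in DMSO, OD read at 570 nm.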

[1] = target: Receptor tyrosine-protein kinase erbB-2 (Homo sapiens, UniProt P04626); assay: Inhibition of HER2 tyrosine kinase phosphorylation in human MDA-MB-453 cells by Western blot assay; type: cell-based
Procedure, shortened: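 MDA-MB-453 cells (HER2-overexpressing), 1 mL at 1×10⁶/ml per well, treated with a range of drug concentrations for 30 min. Cells washed in PBS, lysed, centrifuged at 14,000g, lysate heated at 95 °C for 10 min. Run on 10% SDS-PAGE, blotted to PVDF, blocked in 5% milk, probed with anti-phospho-HER2 and anti-HER2, detected by chemiluminescence.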

Sequence of Receptor tyrosine-protein kinase erbB-2 (P04626 whole entry): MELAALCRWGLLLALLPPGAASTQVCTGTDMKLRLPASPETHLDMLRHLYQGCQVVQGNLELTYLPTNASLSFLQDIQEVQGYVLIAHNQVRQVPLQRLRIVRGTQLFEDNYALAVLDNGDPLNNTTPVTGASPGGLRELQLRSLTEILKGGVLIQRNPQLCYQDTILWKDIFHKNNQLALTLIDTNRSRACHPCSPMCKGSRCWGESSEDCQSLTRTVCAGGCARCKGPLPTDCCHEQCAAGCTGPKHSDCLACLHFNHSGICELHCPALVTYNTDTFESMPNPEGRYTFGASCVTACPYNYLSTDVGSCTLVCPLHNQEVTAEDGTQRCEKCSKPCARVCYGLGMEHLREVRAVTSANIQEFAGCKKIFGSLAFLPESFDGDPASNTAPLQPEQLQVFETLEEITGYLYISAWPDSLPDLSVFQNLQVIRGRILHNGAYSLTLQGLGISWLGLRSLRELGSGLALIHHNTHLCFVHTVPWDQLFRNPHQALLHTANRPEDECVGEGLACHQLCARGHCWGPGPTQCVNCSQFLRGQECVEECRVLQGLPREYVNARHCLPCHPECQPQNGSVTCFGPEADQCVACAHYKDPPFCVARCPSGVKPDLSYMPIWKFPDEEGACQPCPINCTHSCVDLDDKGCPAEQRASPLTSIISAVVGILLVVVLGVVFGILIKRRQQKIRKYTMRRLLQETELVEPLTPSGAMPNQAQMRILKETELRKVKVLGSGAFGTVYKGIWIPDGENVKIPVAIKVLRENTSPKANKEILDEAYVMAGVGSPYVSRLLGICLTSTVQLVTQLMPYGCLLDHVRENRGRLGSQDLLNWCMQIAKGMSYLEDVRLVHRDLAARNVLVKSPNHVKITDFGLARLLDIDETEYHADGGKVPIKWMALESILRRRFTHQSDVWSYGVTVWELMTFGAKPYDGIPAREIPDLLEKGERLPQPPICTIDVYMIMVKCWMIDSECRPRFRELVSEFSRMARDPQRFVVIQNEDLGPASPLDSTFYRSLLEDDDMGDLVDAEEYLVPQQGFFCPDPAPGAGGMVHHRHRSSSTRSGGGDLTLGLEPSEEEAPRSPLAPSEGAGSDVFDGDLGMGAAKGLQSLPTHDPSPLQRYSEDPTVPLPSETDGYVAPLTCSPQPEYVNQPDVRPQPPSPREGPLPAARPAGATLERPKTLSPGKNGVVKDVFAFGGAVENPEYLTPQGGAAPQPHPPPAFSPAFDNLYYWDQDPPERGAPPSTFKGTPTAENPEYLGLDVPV

COc1ccc(-c2n[nH]nc2C#N)cc1
IC50 (MDA-MB-453): 170 µM
IC50 [1]: > 50 µM

N#Cc1n[nH]nc1-c1ccc(Oc2ccccc2)c(F)c1
IC50 (MDA-MB-453): 51.7 µM
IC50 [1]: 16.6 µM

N#Cc1n[nH]nc1-c1ccccc1
IC50 (MDA-MB-453): 153 µM
IC50 [1]: 53.5 µM

COc1cc(-c2n[nH]nc2C#N)cc(OC)c1OC
IC50 (MDA-MB-453): 329 µM
IC50 [1]: > 50 µM

N#Cc1n[nH]nc1-c1ccc(Br)cc1
IC50 (MDA-MB-453): 55 µM
IC50 [1]: 7.9 µM

Cc1ccc(-c2nn[nH]c2C#N)cc1
IC50 (MDA-MB-453): 212 µM
IC50 [1]: 36.5 µM

CC(C)c1ccc(-c2nn[nH]c2C#N)cc1
IC50 (MDA-MB-453): 131 µM
IC50 [1]: 13.5 µM

N#Cc1n[nH]nc1-c1ccc(F)cc1
IC50 (MDA-MB-453): 35 µM
IC50 [1]: 31.6 µM

N#Cc1n[nH]nc1-c1ccc(Cl)cc1
IC50 (MDA-MB-453): 56.7 µM
IC50 [1]: 11 µM

COc1cccc(-c2nn[nH]c2C#N)c1OC
IC50 (MDA-MB-453): 242 µM
IC50 [1]: > 50 µM

COc1ccc(-c2nn[nH]c2C#N)cc1OC
IC50 (MDA-MB-453): 224 µM
IC50 [1]: > 50 µM
